Molecules are shown by their SMILES. Starred links: 1 amine or outer side, 2 acyl side, 3 side chain; linkers in the order of their positions; H or OH if unused. Non-standard residues stand in square brackets, D forms with d. Residues, ends and D or L forms follow the SMILES beside them. Ala(imidazol-2-yl) = N[C@@H](Cc1ncc[nH]1)C(=O)O; X2 = O=C([C@H](CCc1ncc[nH]1)N[*:1])[*:2]; Phe(4-NH2) = Nc1ccc(C[C@H](N)C(=O)O)cc1; 3Thi = N[C@@H](Cc1ccsc1)C(=O)O; Aib = CC(C)(N)C(=O)O; Sar = CNCC(=O)O

Type in all cases: functional
Assay [1] has as its system Rattus norvegicus. As to the kind of experiment: In vivo agonist angiotensin II like activity was measured in rat blood pressure increase by a 1 ug iv injection. In outline: (§1)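 Rat blood pressure in vivo. Residual AII-like activity read as the pressor rise (mmHg) after a 1-μg intravenous bolus of compound. Mean of at least five tests with standard error.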
Assay [2] concerns Rattus norvegicus. As to the kind of experiment: Antagonist activity ID50 was measured in vivo in the rat blood pressure assay. The procedure, abridged:
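Rat blood pressure in vivo, 250-g rats, compound given by infusion. AII dose-response curves measured before and during the infusion. ID50 expressed as ng/rat per min. Mean of at least five tests with standard error.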

The next assay is filed under the species Oryctolagus cuniculus. As to the kind of experiment: In vitro agonist angiotensin II like activity was measured in the rabbit aorta strip assay. In outline: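 Isolated rabbit aortic strips in vitro. Agonist (AII-like) activity expressed as percent of the activity of AII.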
The test system of assay [3] is Rattus norvegicus. As to the kind of experiment: In vivo agonist angiotensin II like activity was measured in rat blood pressure assay. Also on record: concentration or dose not given beside the values. In outline: as §1

For `CC[C@H](C)[C@H](NC(=O)[C@@H]1CCCN1C(=O)[C@H](Cc1c[nH]cn1)NC(=O)[C@@H](NC(=O)[C@H](Cc1ccc(O)cc1)NC(=O)[C@@H](NC(=O)[C@@H](N)CCCN=C(N)N)C(C)C)[C@@H](C)CC)C(=O)O`, the BP increase in the assay with Rattus norvegicus [1] amounted to 5 mmHg. The molecule also had an ID50 with Rattus norvegicus [2] of 200 ng min-1 rat-1. Also, the Activity in the assay listed under Oryctolagus cuniculus is recorded as 0%.

In the assay with Rattus norvegicus [3], `CC[C@H](C)[C@H](NC(=O)[C@H](Cc1ccc(O)cc1)NC(=O)[C@@H](NC(=O)[C@H](C)N)C(C)C)C(=O)N[C@@H](Cc1c[nH]cn1)C(=O)N1CCC[C@H]1C(=O)N[C@@H](Cc1ccccc1)C(=O)O` came in with an Activity of 3%. On the same count and under the same terms, to `CC[C@H](C)[C@H](NC(=O)[C@H](Cc1ccc(O)cc1)NC(=O)[C@@H](NC(=O)[C@H](N)CCCCN=C(N)N)C(C)C)C(=O)N[C@@H](Cc1c[nH]cn1)C(=O)N1CCC[C@H]1C(=O)N[C@@H](Cc1ccccc1)C(=O)O` belongs 11%. `CC[C@H](C)[C@H](NC(=O)[C@H](Cc1ccc(O)cc1)NC(=O)[C@@H](NC(=O)[C@H](CCCN=C(N)N)NC(=O)[C@@H](N)CC(=O)O)C(C)C)C(=O)N[C@@H](C)C(=O)N1CCC[C@H]1C(=O)N[C@@H](Cc1ccccc1)C(=O)O` (H-DRVYIAPF-OH) gave an Activity in the assay with Rattus norvegicus [3] of 0.8%. `CC[C@H](C)[C@H](NC(=O)[C@@H]1CCCN1C(=O)[C@H](Cc1c[nH]cn1)NC(=O)[C@@H](NC(=O)[C@H](Cc1ccc(O)cc1)NC(=O)[C@@H](NC(=O)[C@H](CCCNC(N)=O)NC(=O)CNC)C(C)C)[C@@H](C)CC)C(=O)O`: the BP increase in the assay on Rattus norvegicus [1] was 25 mmHg. Moreover, the Activity in the assay filed under Oryctolagus cuniculus is recorded as 0%. As to `CC[C@H](C)[C@H](NC(=O)[C@H](Cc1ccc(O)cc1)NC(=O)[C@@H](NC(=O)[C@H](CCCN=C(N)N)NC(=O)[C@@H](N)CC(=O)O)C(C)C)C(=O)N[C@@H](CCCCN)C(=O)N1CCC[C@H]1C(=O)N[C@@H](Cc1ccccc1)C(=O)O` (H-DRVYIKPF-OH), the Activity in the assay on Rattus norvegicus [1] was found to be 0.1%.

Molecule `CC[C@H](C)[C@H](NC(=O)[C@@H]1CCCN1C(=O)[C@H](CCCCN)NC(=O)[C@@H](NC(=O)[C@H](Cc1ccc(O)cc1)NC(=O)[C@@H](NC(=O)[C@H](CCCN=C(N)N)NC(=O)CNC)C(C)C)[C@@H](C)CC)C(=O)O` (H-[Sar]RVYIKPI-OH) displayed an Activity in the assay listed under Oryctolagus cuniculus of 0%. `CC[C@H](C)[C@H](NC(=O)[C@H](Cc1ccc(O)cc1)NC(=O)[C@@H](NC(=O)[C@@H](C)NC)C(C)C)C(=O)N[C@@H](Cc1c[nH]cn1)C(=O)N1CCC[C@H]1C(=O)N[C@@H](Cc1ccccc1)C(=O)O` returned a BP increase in the assay on Rattus norvegicus [1] of 85 mmHg. The same molecule registered an Activity in the assay listed under Oryctolagus cuniculus of 1.4%. On to `CC[C@H](C)[C@H](NC(=O)[C@H](Cc1ccc(O)cc1)NC(=O)[C@@H](NC(=O)[C@@H](C)N)C(C)C)C(=O)N[C@@H](Cc1c[nH]cn1)C(=O)N1CCC[C@H]1C(=O)N[C@@H](Cc1ccccc1)C(=O)O`, for which the Activity with Rattus norvegicus [3] is 48%. Take `CC[C@H](C)[C@H](NC(=O)[C@H](Cc1ccc(O)cc1)NC(=O)[C@@H](NC(=O)[C@@H](N)CCCCN)C(C)C)C(=O)N[C@@H](Cc1c[nH]cn1)C(=O)N1CCC[C@H]1C(=O)N[C@@H](Cc1ccccc1)C(=O)O`: in the assay with Rattus norvegicus [3], the Activity was 3%. The same measure, in the same setting: to `CC[C@H](C)[C@H](NC(=O)[C@H](Cc1ccc(O)cc1)NC(=O)[C@@H](NC(=O)[C@H](N)CCCN)C(C)C)C(=O)N[C@@H](Cc1c[nH]cn1)C(=O)N1CCC[C@H]1C(=O)N[C@@H](Cc1ccccc1)C(=O)O` belongs 23%; to `CC[C@H](C)[C@H](NC(=O)[C@H](Cc1ccc(O)cc1)NC(=O)[C@@H](NC(=O)[C@H](CCCN=C(N)N)NC(=O)[C@@H](N)CC(=O)O)C(C)C)C(=O)N[C@@H](Cc1cn(C)cn1)C(=O)N1CCC[C@H]1C(=O)N[C@@H](Cc1ccccc1)C(=O)O`, 5%; to `CC[C@H](C)[C@H](NC(=O)[C@H](Cc1ccc(O)cc1)NC(=O)[C@@H](NC(=O)[C@H](CCCN=C(N)N)NC(=O)[C@@H](N)CC(=O)O)C(C)C)C(=O)N[C@@H](Cc1ccccc1)C(=O)N1CCC[C@H]1C(=O)N[C@@H](Cc1ccccc1)C(=O)O` (H-DRVYIFPF-OH), 5.1%. Molecule `CC[C@H](C)[C@H](NC(=O)[C@@H]1CCCN1C(=O)[C@@H](Cc1c[nH]cn1)NC(=O)[C@@H](NC(=O)[C@H](Cc1ccc(O)cc1)NC(=O)[C@@H](NC(=O)[C@H](CCCN=C(N)N)NC(=O)CNC)C(C)C)[C@@H](C)CC)C(=O)O` displayed an Activity in the assay filed under Oryctolagus cuniculus of 0%.

In the assay with Rattus norvegicus [3], `CC[C@H](C)[C@H](NC(=O)[C@H](Cc1ccc(O)cc1)NC(=O)[C@@H](NC(=O)[C@@H](N)CCCN)C(C)C)C(=O)N[C@@H](Cc1c[nH]cn1)C(=O)N1CCC[C@H]1C(=O)N[C@@H](Cc1ccccc1)C(=O)O` had an Activity of 3%. In the case of `CC[C@H](C)[C@H](NC(=O)[C@H](Cc1ccc(O)cc1)NC(=O)[C@@H](NC(=O)[C@H](CCCN=C(N)N)NC(=O)[C@@H](N)CC(=O)O)C(C)C)C(=O)N[C@@H](Cc1ncc[nH]1)C(=O)N1CCC[C@H]1C(=O)N[C@@H](Cc1ccccc1)C(=O)O` (H-DRVYI[Ala(imidazol-2-yl)]PF-OH), in the assay on Rattus norvegicus [3], the Activity was found to be 0.4%. `CC[C@H](C)[C@H](NC(=O)[C@H](Cc1ccc(O)cc1)NC(=O)[C@@H](NC(=O)CN(C)C(=O)CNC)C(C)C)C(=O)N[C@@H](Cc1c[nH]cn1)C(=O)N1CCC[C@H]1C(=O)N[C@H](C(=O)O)[C@@H](C)O` (H-[Sar][Sar]VYIHPT-OH) gave an Activity in the assay listed under Oryctolagus cuniculus of 0%. Same read-out and setting: to `CC[C@H](C)[C@H](NC(=O)[C@H](Cc1ccc(O)cc1)NC(=O)[C@@H](NC(=O)[C@H](CCCN=C(N)N)NC(=O)CNC)C(C)C)C(=O)N[C@@H](CC(=O)O)C(=O)N1CCC[C@H]1C(=O)N[C@H](C(=O)O)[C@@H](C)O` (H-[Sar]RVYIDPT-OH) belongs 0%.

In the assay on Rattus norvegicus [3], `CC[C@H](C)[C@H](NC(=O)[C@H](Cc1ccc(O)cc1)NC(=O)[C@@H](NC(=O)[C@H](CCCN=C(N)N)NC(=O)[C@@H](N)CC(=O)O)C(C)C)C(=O)N[C@@H](Cc1cncn1C)C(=O)N1CCC[C@H]1C(=O)N[C@@H](Cc1ccccc1)C(=O)O` returned an Activity of 0.05%. In the assay filed under Oryctolagus cuniculus, `CC[C@H](C)[C@H](NC(=O)[C@@H]1CCCN1C(=O)[C@H](Cc1c[nH]cn1)NC(=O)[C@@H](NC(=O)[C@H](Cc1ccc(O)cc1)NC(=O)[C@@H](NC(=O)[C@H](C)N)C(C)C)[C@@H](C)CC)C(=O)O` showed an Activity of 0%.

As for `CC[C@H](C)[C@H](NC(=O)[C@H](Cc1ccc(O)cc1)NC(=O)[C@@H](NC(=O)[C@@H](N)CCCN=C(N)N)C(C)C)C(=O)N[C@@H](Cc1c[nH]cn1)C(=O)N1CCC[C@H]1C(=O)N[C@@H](Cc1ccccc1)C(=O)O` (stereo in doubt; 5), the Activity in the assay with Rattus norvegicus [3] was determined as 15%; in the assay listed under Oryctolagus cuniculus, 47.4%. Molecule `CC[C@H](C)[C@H](NC(=O)[C@H](Cc1ccc(O)cc1)NC(=O)[C@@H](NC(=O)[C@H](CCCN=C(N)N)NC(=O)CNC)C(C)C)C(=O)N[C@@H](Cc1c[nH]cn1)C(=O)N1CCC[C@H]1C(=O)N[C@H](C(=O)O)[C@@H](C)O` (H-[Sar]RVYIHPT-OH) gave an Activity in the assay filed under Oryctolagus cuniculus of 0.6%.

`CC[C@H](C)[C@H](NC(=O)[C@H](Cc1ccc(O)cc1)NC(=O)[C@@H](NC(=O)[C@H](CCCN=C(N)N)NC(=O)[C@@H](N)CC(=O)O)C(C)C)C(=O)N[C@@H](CCc1ncc[nH]1)C(=O)N1CCC[C@H]1C(=O)N[C@@H](Cc1ccccc1)C(=O)O` (H-DRVYI[X2]PF-OH) came in with an Activity in the assay with Rattus norvegicus [3] of 0.05%. Molecule `CC[C@H](C)[C@H](NC(=O)[C@H](Cc1ccc(O)cc1)NC(=O)[C@@H](NC(=O)C(C)(C)N)C(C)C)C(=O)N[C@@H](Cc1c[nH]cn1)C(=O)N1CCC[C@H]1C(=O)N[C@@H](Cc1ccccc1)C(=O)O` (H-[Aib]VYIHPF-OH) returned a BP increase in the assay on Rattus norvegicus [1] of 60 mmHg. The molecule further returned an Activity in the assay listed under Oryctolagus cuniculus of 0%. Consider `CC[C@H](C)[C@H](NC(=O)[C@H](Cc1ccc(O)cc1)NC(=O)[C@@H](NC(=O)[C@H](CCCN=C(N)N)NC(=O)[C@@H](N)CC(N)=O)C(C)C)C(=O)N[C@@H](Cc1c[nH]cn1)C(=O)N1CCC[C@H]1C(=O)N[C@@H](Cc1ccccc1)C(=O)O` (H-NRVYIHPF-OH), for which the Activity in the assay on Rattus norvegicus [3] is recorded as 4%.

As for `CC[C@H](C)[C@H](NC(=O)[C@H](Cc1ccc(O)cc1)NC(=O)[C@@H](NC(=O)[C@H](CCCN=C(N)N)NC(=O)[C@@H](N)CC(=O)O)C(C)C)C(=O)N[C@@H](Cc1ccc(N)cc1)C(=O)N1CCC[C@H]1C(=O)N[C@@H](Cc1ccccc1)C(=O)O` (H-DRVYI[Phe(4-NH2)]PF-OH), the Activity in the assay on Rattus norvegicus [3] is recorded as 0.05%. As for `CC[C@H](C)[C@H](NC(=O)[C@H](Cc1ccc(O)cc1)NC(=O)[C@@H](NC(=O)[C@H](CCCN=C(N)N)NC(=O)[C@@H](N)CC(=O)O)C(C)C)C(=O)N[C@@H](Cc1ccsc1)C(=O)N1CCC[C@H]1C(=O)N[C@@H](Cc1ccccc1)C(=O)O` (H-DRVYI[3Thi]PF-OH), the Activity in the assay on Rattus norvegicus [3] stood at 19.3%. Consider `CC[C@H](C)[C@H](NC(=O)[C@H](Cc1ccc(O)cc1)NC(=O)[C@@H](NC(=O)[C@@H](N)CCCN=C(N)N)C(C)C)C(=O)N[C@@H](Cc1c[nH]cn1)C(=O)N1CCC[C@H]1C(=O)N[C@@H](Cc1ccccc1)C(=O)O` (stereo in doubt; 6), for which the Activity came to 33.3% in the assay with Rattus norvegicus [3] and 43.3% in the assay filed under Oryctolagus cuniculus. As to `CC[C@H](C)[C@H](NC(=O)[C@H](Cc1ccc(O)cc1)NC(=O)[C@@H](NC(=O)[C@H](N)CCCCN)C(C)C)C(=O)N[C@@H](Cc1c[nH]cn1)C(=O)N1CCC[C@H]1C(=O)N[C@@H](Cc1ccccc1)C(=O)O`, the Activity in the assay with Rattus norvegicus [3] is listed as 23%.

Molecule `CC[C@H](C)[C@H](NC(=O)[C@@H]1CCCN1C(=O)[C@H](Cc1c[nH]cn1)NC(=O)[C@@H](NC(=O)[C@H](Cc1ccc(O)cc1)NC(=O)[C@@H](NC(=O)C(C)(C)N)C(C)C)[C@@H](C)CC)C(=O)O` (H-[Aib]VYIHPI-OH) registered an Activity in the assay listed under Oryctolagus cuniculus of 0%. Regarding `CC[C@H](N)C(=O)N[C@H](C(=O)N[C@@H](Cc1ccc(O)cc1)C(=O)N[C@H](C(=O)N[C@@H](Cc1c[nH]cn1)C(=O)N1CCC[C@H]1C(=O)N[C@@H](Cc1ccccc1)C(=O)O)[C@@H](C)CC)C(C)C`, the Activity in the assay with Rattus norvegicus [3] turned out to be 0.92%.

Source of the values: ChEMBL document CHEMBL1124220 (J Med Chem, 1988).
